Bioassay records from PubChem.
Shown are actives, neighbours in structure and some others; about 4.6% of the full set was active somewhere.
TAAR1 antag = antagonists of human TAAR1. Q96RJ0. CHO RD-HGA16 TAAR1, Fluo-8 calcium fluorescence, antagonist. inhibition, % at 3 µM. hit rate 1.5% among 360,000. AID 624466;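 active = inhibition above a per-plate cutoff, the mean inhibition of test compounds on that plate plus 3 SD, cut at about 49% in these data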;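 note: 0% = DMSO plus EC80 beta-PEA response and 100% = DMSO alone without agonist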
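Test system: CHO RD-HGA16 cells bearing hTAAR1 | Reagent: β-PEA, EC80 | Compound dosing: 3 µM, single point | Schedule: Dye loading 75 min at 37 °C, then 30 min room temperature | Signal: Calcium fluorescence with Fluo-8 | Evaluation: Percent inhibition of PEA-evoked calcium signal, max/basal emission ratio | Control set: DMSO-only wells and EC80 β-PEA-stimulated wells | Repeats: Singlicate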
GPR7 antagonist = blocks human GPR7 receptor signaling; P48145; GPR7-expressing cells, fluorescence antagonist assay; inhibition, % at 4.4 µM; hit rate 1.1% among 290,000; AID 1861; in the data active = inhibition above about 16%, passing the limit was not always enough;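 note: cells stimulated with the agonist NPW; 0% = agonist with vehicle and 100% = vehicle without agonist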
OX1R antag-1 = antagonists of human orexin 1 receptor (OX1R). inhibition, % at 6.6 µM. OX1R-expressing cells, FRET antagonist read-out. hit rate 1.8% among 330,000. AID 485270. O43613; in the data active = inhibition mostly above about 38%, no sharp cut-off; inactive = mostly below about 40%;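 note: 0% = agonist challenge alone and 100% = reference antagonist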
Target sequence (O43613 whole entry, looked up): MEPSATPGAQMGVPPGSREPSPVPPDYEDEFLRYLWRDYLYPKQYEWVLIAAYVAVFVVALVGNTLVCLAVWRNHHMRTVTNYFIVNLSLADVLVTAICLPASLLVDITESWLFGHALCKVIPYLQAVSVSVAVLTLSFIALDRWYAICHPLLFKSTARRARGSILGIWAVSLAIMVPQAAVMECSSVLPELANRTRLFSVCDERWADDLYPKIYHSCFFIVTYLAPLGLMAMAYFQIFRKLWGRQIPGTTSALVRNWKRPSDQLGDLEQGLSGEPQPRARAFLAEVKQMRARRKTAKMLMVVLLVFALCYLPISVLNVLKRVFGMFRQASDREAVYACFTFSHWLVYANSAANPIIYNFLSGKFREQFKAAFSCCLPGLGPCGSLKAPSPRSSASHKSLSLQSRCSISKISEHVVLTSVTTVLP
CHO parental Ca = signal in parental CHO cells, OX1R antagonist counter-screen. parental CHO-K1, ATP-induced calcium, Fluo-8 fluorescence. inhibition, % at 5.6 µM. hit rate 0.63% among 330,000;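 active = inhibition above that plate's mean sample inhibition plus 3 SD, cut at about 26% in these data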;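 note: 0% = ATP-challenged DMSO wells and 100% = DMSO wells without ATP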
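test system = CHO parental line | reagent = ATP stimulus | measured by = intracellular calcium via Fluo-8 no-wash fluorescent dye | control set = ATP and no-ATP DMSO wells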
OX1R antag-2 = blocks the human orexin 1 receptor; CHO/OX1R cells, Fluo-8 calcium fluorescence, orexin A; O43613; inhibition, % at 5 µM; AID 434989; hit rate 0.43% among 330,000;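 active = inhibition above its plate's threshold, mean inhibition of all tested compounds on the plate plus 3 SD, cut at about 37% in these data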;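 note: 0% = orexin A challenge wells and 100% = SB-334867-A antagonist wells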
TAAR1 agonist = agonists of human TAAR1 | Q96RJ0 | CHO RD-HGA16 TAAR1, Fluo-8 calcium fluorescence; vehicle wells 0%, saturating PEA agonist 100% | activation, % at 3 µM | hit rate 0.99% among 360,000;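 active = activation above the mean activation of all test compounds in the run plus 3 SD, cut at about 38% in these data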
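System: CHO-derived RD-HGA16 cells with stable Gα16 and human TAAR1 / Times: 17-24 h plating, Fluo-8 75 min 37 °C, 30 min RT / Technique: calcium-sensitive Fluo-8 signal, excitation 470-495, emission 515-575 nm / Measure: % activation relative to PEA EC100 response / Benchmarks: DMSO and PEA EC100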
TAAR1 ag confirm = human TAAR1 agonism, confirmed; shares compounds with TAAR1 agonist; CHO RD-HGA16 TAAR1, Fluo-8 calcium fluorescence; scaled: DMSO 0%, maximal phenethylamine 100%; activation, % at 3 µM; hit rate 82% among 2,400;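 active = activation above a cutoff set at the run's mean compound activation plus 3 SD, cut at about 39% in these data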
Ga16 ag counter = nonselective agonist in parental cells, TAAR1 agonist counter-screen | AID 651787 | shares compounds with TAAR1 agonist | CHO-Ga16 parental, Fluo-8 calcium fluorescence; normalized to maximal ATP response, DMSO zero | hit rate 50% among 2,400 | activation, % at 3 µM;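 active = activation above the run cutoff, the mean activation over all tested wells plus 3 SD, cut at about 12% in these data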;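 note: 0% = DMSO wells and 100% = maximal ATP response on the peak over basal ratio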
TAAR1 desensitize = human TAAR1 agonist that also desensitizes the receptor. hit rate 46% among 2,400. CHO RD-HGA16 hTAAR1, Fluo-8 calcium, beta-PEA response inhibition. inhibition, % at 3 µM. shares compounds with TAAR1 agonist;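 active = inhibition above the run cutoff, the mean inhibition of all test compounds plus 3 SD, cut at about 49% in these data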;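 note: beta-PEA stimulus applied at its EC80; loss of beta-PEA calcium signal after compound pretreatment read as receptor desensitization; 0% = DMSO with beta-PEA at EC80 and 100% = DMSO alone without agonist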
Ga16 nonsel ant = counter-screen for TAAR1 agonists: nonselective Ga16 antagonists; CHO-Ga16 ATP-induced calcium, Fluo-8 fluorescence; shares compounds with TAAR1 agonist; AID 651952; inhibition, % at 3 µM; hit rate 39% among 2,400;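 active = inhibition above the plate's mean compound inhibition plus 3 SD, computed per plate, cut at about 22% in these data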;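 note: 0% = EC80 ATP with DMSO and 100% = DMSO wells without ATP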
* marks the source's active call; other numbers are inactive results; . = not tested or not shown.

SMILES	TAAR1 antag	GPR7 antagonist	OX1R antag-1	CHO parental Ca	OX1R antag-2	TAAR1 agonist	TAAR1 ag confirm	Ga16 ag counter	TAAR1 desensitize	Ga16 nonsel ant
COCCNc1nc(C)c(C(C)=O)s1	17	-14	26	2	11	14	.	.	.	.
Cc1ccc(NC(=S)N2CCc3[nH]c4ccccc4c3C2)cc1	64*	-4	0	3	-4	69*	49*	10	36	20
O=C(NCCc1ccccc1)c1ccc(Br)o1	27	-2	12	-17	-9	67*	77*	3	40	1
COC(=O)c1ccc(Nc2ccc3nonc3c2[N+](=O)[O-])cc1	-4	-10	5	-3	-3	2	.	.	.	.
COC(=O)c1cc2c(c3c4cc(OC)ccc4n(S(=O)(=O)c4ccccc4)c13)C(=O)N(C)C2	21	.	.	.	.	0	.	.	.	.
COC(=O)c1cc2c(c3c4cc(F)ccc4n(S(=O)(=O)c4ccc(OC)cc4)c13)C(=O)N(C)C2	14	.	.	.	.	-1	.	.	.	.
CN(CCc1cn[nH]c1)C(=O)C1CCC(=O)N(CC2CCCCC2)C1 (centres undefined)	-12	-10	.	.	.	7	.	.	.	.
C#CCOCCOCCOCCNc1nc(N2CCN(C(=O)[C@H](CCCN=C(N)N)n3cc(C(N)[C@@H](C)CC)nn3)CC2)nc(N2CCN(C(=O)[C@H](CCC(=O)O)n3cc([C@@H](N)CCCCN)nn3)CC2)n1 (some centres undefined)	5	.	0	0	-10	0	.	.	.	.
CC1C(=O)N2CCCc3cc(S(=O)(=O)NCCc4ccccc4)cc1c32 (centres undefined)	-4	-5	18	-19	-9	52*	67*	7	25	17
COc1ccccc1Cc1c(-c2ccc(F)cc2)nc2c3ccccc3ccn12	-2	.	.	.	.	-1	.	.	.	.
O=C(O)c1ccc(-n2cc(C(=O)c3ccccc3O)cn2)cc1	14	3	0	-6	-8	65*	19	9	13	14
CCCCOCC1CN(CCCC)S(=O)(=O)c2c(Oc3ccc(C)cc3)cccc2O1 (centres undefined)	-28	.	.	.	.	4	.	.	.	.
COc1cccc(OC)c1C(=O)NCCc1ccccc1	8	.	14	1	-3	81*	80*	0	63*	6
CC(=O)c1c(C)[nH]c(C(=O)CN2C(=O)NC(C)(c3ccc(C)cc3)C2=O)c1C (centres undefined)	42	20*	1	-7	-16	85*	113*	56*	60*	36*
CN(C)c1ccc(C(=O)NCC2CCN(C(=O)C(=O)c3cccs3)CC2)cc1	-4	.	.	.	.	0	.	.	.	.
CCCn1c(N)c(N(CCOC)C(=O)CCC2CCCCC2)c(=O)[nH]c1=O	-7	.	-2	0	-9	2	.	.	.	.
CC1=C(C)CS(=O)N(S(=O)(=O)c2ccccc2)C1 (centres undefined)	9	3	19	-13	-8	73*	68*	33*	23	21
CCN(CC)CC(O)COc1ccccc1C(=O)CCc1ccccc1 (centres undefined)	-1	3	-2	-26	-21	2	.	.	.	.
O=C(c1ccccc1Cl)N1CCN(C(=O)C2CCCO2)CC1 (centres undefined)	0	.	.	.	.	1	.	.	.	.
Cn1c(CN2CCCCC2)nc2cc(NS(=O)(=O)c3ccc(Cl)cc3)ccc21	9	2	8	-12	13	70*	77*	41*	39	23*
Oc1ccc(/C=N/Nc2ccnc3cc(Cl)ccc23)cc1O	65*	-17	5	-7	-11	97*	106*	6	92*	1
CN(C[C@@H](Cc1cccc2ccccc12)N(C[C@H](Cc1ccccc1)N(CCc1ccccc1)N=O)N=O)N=O	8	-5	34	-18	-30	51*	76*	3	18	8
O=C(Nc1ccccc1)c1ccc(-c2ccccc2Cl)o1	1	3	33	-8	-23	7	.	.	.	.
Cc1nn(-c2ccccc2)c(C)c1/C=N/n1c(-c2ccncc2)n[nH]c1=S	-6	-13	17	-18	-24	47*	93*	18*	24	-5
CCC(C)(C)n1nnnc1C(c1ccc(O)cc1)N1CCc2ccccc2C1 (centres undefined)	84*	3	7	5	-21	98*	93*	4	86*	15
SMILES	TAAR1 antag	GPR7 antagonist	OX1R antag-1	CHO parental Ca	OX1R antag-2	TAAR1 agonist	TAAR1 ag confirm	Ga16 ag counter	TAAR1 desensitize	Ga16 nonsel ant
O=C(Nc1ccccc1)C1Cc2ccccc2CN1C(=O)c1ccco1 (centres undefined)	-5	5	11	-23	-26	0	.	.	.	.
CCC1(c2ccccc2)NC(=O)N(CC(=O)Nc2ccccc2N2CCCCC2)C1=O (centres undefined)	52*	-1	13	-20	-26	70*	78*	45*	63*	30*
CN1CCN(C2Cc3ccc(F)cc3Sc3cc(F)c(Cl)cc32)CC1 (centres undefined)	7	.	7	7	10	15	.	.	.	.
CC(=O)Nc1ccc(Sc2ccc([N+](=O)[O-])o2)cc1	-4	.	.	.	.	2	.	.	.	.
Cc1cccc(C)c1NC(=O)C(c1ccccc1OC(F)(F)F)N1CCN(C)CC1 (centres undefined)	-3	.	.	.	.	1	.	.	.	.
O=C(O)c1ccc(N/N=C/c2ccc(-c3cccc(Cl)c3)o2)cc1	31	-1	6	1	1	35	.	.	.	.
CCCCN(CCCC)c1ccc(C(=O)c2ccccc2C(=O)O)c(O)c1	92*	8	18	94*	78*	107*	38*	39*	64*	57*
COc1ccc(OC(=O)c2ccc(OC)c(S(=O)(=O)N3CCOCC3)c2)cc1	22	-9	.	.	.	11	.	.	.	.
Cc1cc(N=O)no1	-6	.	.	.	.	0	.	.	.	.
COCCn1nnnc1C(c1ccc(O)c(OC)c1)N1CCc2ccccc2C1 (centres undefined)	84*	-3	7	-8	-17	86*	103*	1	97*	9
